From PubChem
This is a sample that favours compounds with a hit; in the whole collection about 4.1% have one here.
MEKK2mut PB1 HTS = signal of MEK5 binding to mutant human MEKK2 PB1 domain; bead flow cytometry, Alexa488-MEK5 binding to MEKK2 mutant; percent response, % at 10 µM; hit rate 0.35% among 290,000; in the data active = percent response above about 24%, passing the limit was not always enough
HCV NS3 hel inh = blocks Hepatitis C virus NS3 helicase unwinding | AID 1800 | inhibition, % at 10.9 µM | hit rate 0.56% among 290,000 | NS3 helicase DNA unwinding, Cy5 molecular beacon fluorescence;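 active = inhibition above the mean of all tested compounds plus 3 SD, set per campaign, cut at about 35% in these data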;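 also: 0% = DMSO wells and 100% = thioflavine S control wells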
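Measured by: Cy5 fluorescence, 0 and 60 min reads / Assay system: NS3 helicase fragment of HCV / Control set: low DMSO, high thioflavine S at 110 µM / Times: 1 h reaction at 25 °C, ATP-initiated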
MEKK3 PB1 HTS = MEKK3-MEK5 PB1 interaction, increase or decrease. Q99759. bead-based flow cytometry, Alexa488-MEK5 binding to MEKK3; actives lie on both sides; 0 = blocked by unlabeled MEK5, 100 = vehicle. binding response (% of control), % at 10 µM. hit rate 1.4% among 290,000;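 active = binding response more than 3 SD above or below the average of its plate-row segment, actives on both sides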;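 also: Alexa488 bead fluorescence after subtracting the streptavidin-only scavenger bead signal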
Target sequence (Q99759 whole entry, looked up): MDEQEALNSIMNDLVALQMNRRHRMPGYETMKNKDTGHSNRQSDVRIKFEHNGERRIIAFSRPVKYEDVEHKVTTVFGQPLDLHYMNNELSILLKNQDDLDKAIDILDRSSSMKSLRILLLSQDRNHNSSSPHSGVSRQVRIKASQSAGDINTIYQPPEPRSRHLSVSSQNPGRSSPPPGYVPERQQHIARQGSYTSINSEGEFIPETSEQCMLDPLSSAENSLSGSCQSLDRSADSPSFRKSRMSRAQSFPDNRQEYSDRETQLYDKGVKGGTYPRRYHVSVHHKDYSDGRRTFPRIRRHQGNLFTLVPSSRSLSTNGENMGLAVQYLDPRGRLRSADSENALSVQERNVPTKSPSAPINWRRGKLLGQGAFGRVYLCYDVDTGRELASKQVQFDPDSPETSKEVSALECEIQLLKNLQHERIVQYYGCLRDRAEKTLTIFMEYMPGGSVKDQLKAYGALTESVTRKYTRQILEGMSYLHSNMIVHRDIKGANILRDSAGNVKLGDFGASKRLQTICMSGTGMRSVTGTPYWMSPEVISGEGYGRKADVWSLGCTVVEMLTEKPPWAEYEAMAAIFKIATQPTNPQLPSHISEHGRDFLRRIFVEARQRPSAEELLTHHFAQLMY
MEKK2wt PB1 HTS = raises or lowers MEK5 binding to wildtype human MEKK2 PB1 domain | Q9Y2U5 | bead flow cytometry, Alexa488-MEK5 binding to MEKK2 WT; actives lie on both sides | binding response (% of control), % at 10 µM | hit rate 1.1% among 290,000 | AID 1531; in the data active = binding response below about 67% or above about 130%
T cruzi inh = T. cruzi replication inhibition; T. cruzi beta-gal in NIH3T3, luminescence, 90 h; AID 1885; hit rate 1.4% among 300,000; inhibition, % (no concentration beside the values);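 active = mean inhibition across valid replicates above about 55%, limit read from the data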;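 also: signal also drops with host cell toxicity which is not excluded here; 0% = plate median of DMSO wells and 100% = zero luminescence signal; higher percent means less beta-gal luminescence so fewer parasites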
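assay system = mouse NIH/3T3 fibroblasts infected with β-gal-expressing T. cruzi Tulahuen C4 | input = 5,000 NIH/3T3 host cells per well | buffer or medium = DMEM plus 2% FBS | timing = 3 h host attachment, then at least 90 h co-culture | measured by = GalScreen luminescence, 60 min | evaluation = luminescence reflecting intracellular parasite burden, expressed as percent inhibition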
DNA FID counter = displaces DNA intercalator in HCV helicase counter-screen. inhibition, % at 7.9 µM. hit rate 0.17% among 290,000. AID 1845. DNA fluorescent intercalator displacement, fluorescence; in the data active = inhibition above about 37%;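 also: 0% = vehicle and 100% = reference compound; higher means more ethidium bromide displaced from hairpin DNA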
MEKK2wt confirm = raises or lowers MEK5 binding to wildtype human MEKK2, retest. bead flow cytometry, Alexa488-MEK5 binding to MEKK2 WT; actives lie on both sides. AID 1892. hit rate 2.4% among 5,900. shares compounds with MEKK3 PB1 HTS. binding response (% of control), % at 10 µM; in the data active = binding response below about 16% or above about 210%; inactive = in between
MEKK2mut confirm = signal of MEK5 binding to mutant human MEKK2, retest; shares compounds with MEKK3 PB1 HTS; bead flow cytometry, Alexa488-MEK5 binding to MEKK2 mutant; percent response, % at 10 µM; hit rate 2% among 5,900; in the data active = percent response mostly above about 71%, no sharp cut-off; inactive = mostly below about 38%;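 also: higher means compound restores mutant binding toward wildtype level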
MEKK3-MEK5 inh = confirmation of inhibitors of MEK5 binding to human MEKK3; shares compounds with MEKK3 PB1 HTS; bead flow cytometry, Alexa488-MEK5 binding to MEKK3; stronger effect = lower value; binding response (% of control), % at 10 µM; hit rate 1.8% among 5,900;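 active = binding response below 72% of control, or above a set upper limit, though filed actives all read lower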;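 also: 100% = DMSO only wells and 0% = binding blocked by excess unlabeled MEK5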
Numbers without * were called inactive; nt = no result shown; ! = not confirmed by another sample; [ ] = another dose, or the depositor's remark.

SMILES	MEKK2mut PB1 HTS	HCV NS3 hel inh	MEKK3 PB1 HTS	MEKK2wt PB1 HTS	T cruzi inh	DNA FID counter	MEKK2wt confirm	MEKK2mut confirm	MEKK3-MEK5 inh
COc1ccc(OC)c(NC(=O)c2nc3ccccc3s2)c1	2	-1	3.0*[inhibitor]	3.0*[inhibitor]	-5	-3	111	6	109
CC1(C)OC(=O)C(=CNC(=O)c2c(F)cccc2F)C(=O)O1	-4	-13	72*[inhibitor]	82	-20	-1	92	-3	95
Cc1c(C)[n+](=O)c(-c2ccc(Br)cc2)c(C)n1[O-]	-7	16	50*[inhibitor]	47*[inhibitor]	1	-2	94	-9	98
Cc1ccc(OCC(=O)Nc2ccccc2[N+](=O)[O-])c(Br)c1	-13	0	86	85	17	1	nt	nt	nt
CC(C)C(C(=O)Nc1ccc(S(N)(=O)=O)cc1)N1C(=O)c2ccccc2C1=O (stereo not drawn)	-10	-2	56*[inhibitor]	70	-11	-3	96	-4	101
CCN(CC)c1ccc(/C=N/NC(=O)c2nnn(-c3nonc3N)c2-c2ccc(C)cc2)cc1	0	-5	101	94	17	-15	nt	nt	nt
O=C(Cc1cccs1)N/N=C/C=C\c1ccccc1[N+](=O)[O-]	-2	-8	110	100	10	-5	nt	nt	nt
O=C(NNc1cc(Cl)ccc1Cl)c1cccs1	25	25	130*	127	7	-6	107	1	107
CCN1CCN(c2cc(-c3ccccc3)nc3cc(-c4cccc(F)c4)nn23)CC1	49*	-41	122*	146*	36	4	182	39	108
CCOC(=O)N1CCN(C(=O)c2ccc3c(=O)n(CCc4ccccc4)c(=O)[nH]c3c2)CC1	9	-3	125*	125	4	-17	102	0	104
O=C(NCc1ccc2c(c1)OCO2)c1nnc(Cc2ccc(F)cc2)o1	-2	-5	116	101	-7	-29	nt	nt	nt
Cc1nn(CCOc2ccccc2)c(=O)n1-c1ccc(Cl)cc1	4	5	141*	123	-5	-17	102	-1	103
Cc1csc(SCC(=O)NCc2ccccc2)n1	-1	9	101	102	-7	1	nt	nt	nt
CC1CN(C(=O)c2ccc(Oc3ccccc3)cc2)CC(C)O1 (stereo not drawn)	-4	-4	70*[inhibitor]	86	-7	-18	99	-5	98
CCOC(=O)CSc1n[nH]c(-c2ccco2)n1	3	-3	98	97	-6	0	nt	nt	nt
COc1cccc(CN2CCC(n3nccc3NC(=O)CCOc3ccccc3)CC2)c1	9	-11	104	117	5	7	nt	nt	nt
O=[N+]([O-])c1ccc2nc(-c3ccccc3)cc(-c3ccccc3)c2c1	-1	-2	103	102	13	1	nt	nt	nt
C(=N\Nc1nc(N2CCCC2)nc(N2CCCC2)n1)/c1cccnc1	-4	3	95	102	-7	-5	nt	nt	nt
O=C(NCCc1c[nH]c2ccccc12)/C(=C\c1cccs1)NC(=O)c1ccccc1	-1	-17	41*[inhibitor]	96	9	-4	101	1	105
COc1ccc(-c2cc(-c3ccc(OC)cc3)[nH]n2)cc1	1	-12	103	99	25	-25	nt	nt	nt
CC1(C)C(=O)N(c2ccccc2Cl)C(=O)c2ccccc21	3	-3	98	101	-1	-14	nt	nt	nt
CCCn1c(O)c(/C=C2\C=NN=C2c2ccccc2)sc1=S	-2	26	99	88	28	3	nt	nt	nt
CCc1nc(N2CCN(C(=O)CCl)CC2)c2c3c(sc2n1)CC(C)CC3 (stereo not drawn)	39*	-44	111	153*	53	-24	141	25	100
O=C1CC2(CCN(C(=O)c3ccc(F)cc3)CC2)Oc2ccccc21	nt	nt	nt	nt	-8	nt	nt	nt	nt
O=C(Nc1ccccc1)C(c1ccccc1)C1CCCC1 (stereo not drawn)	0	-11	148*	104	20	-4	107	10	105
SMILES	MEKK2mut PB1 HTS	HCV NS3 hel inh	MEKK3 PB1 HTS	MEKK2wt PB1 HTS	T cruzi inh	DNA FID counter	MEKK2wt confirm	MEKK2mut confirm	MEKK3-MEK5 inh
CCc1ccc[n+](-c2[nH]c(=O)sc2/C=N/N=C(\[O-])c2ccncc2)c1	5	10	100	100	25	-8	nt	nt	nt
NC(=O)c1sc2nc3c(c(-c4ccco4)c2c1N)CCCC3	-13	10	93	91	2	-19	nt	nt	nt
CC1(C)CC(=O)C([N+](=O)[O-])=C(NCCCC(=O)O)C1	-1	-8	64*[inhibitor]	97	-4	0	98	-3	100
CCOc1ccc(NC(=O)CCC(=O)NNC(=O)COc2ccccc2C)cc1	-7	8	101	96	-8	-11	nt	nt	nt
CCOc1nc(Nc2ccc(F)cc2)nc(N2CCN(c3ccc(OC)cc3)CC2)n1	-4	-3	101	105	41	-3	nt	nt	nt
CCCCCCCCCC[N+](C)(C)CC/C=C1/c2ccccc2Sc2ccc(Cl)cc21	147*	-18	108	291*	47	19	321*	172*	115
CCN(CC)CCCN(C(=O)c1cccs1)c1nc(-c2ccc(OC)cc2)cs1	2	-103	97	143*	43	27	116	13	104
CCC(C)N(C(=O)COC(=O)c1ccccc1SCC(=O)N1CCCC1)C1CCS(=O)(=O)C1 (stereo not drawn)	6	0	106	106	-2	-31	nt	nt	nt
Cc1ccc(CNC(=O)Cn2c(=O)n(CC(=O)N3CCCCC3)c(=O)c3sccc32)cc1	-1	-17	101	103	-9	-19	nt	nt	nt
COC(=O)c1c(NC(=O)CN2CCN(C(=O)c3ccco3)CC2)c2cc(C)ccc2n1C	-2	-21	101	93	26	-22	nt	nt	nt
CSCC[C@H](NC(=O)[C@H](Cc1ccccc1)n1c(=O)[nH]c2ccccc2c1=O)C(=O)N1CCC[C@H]1C(=O)O	1	-1	103	99	-16	-28	nt	nt	nt
Cc1ccc(Oc2ncccc2N)c2c1CCC2	-5	-1	99	94	0	4	nt	nt	nt
CCOC(=O)N1CCC(N2CCCC(C(=O)c3ccccc3OC)C2)CC1 (stereo not drawn)	1	-5	103	102	12	1	nt	nt	nt
COc1cc(C2CC(=O)Oc3c(C(CCN4CCCC(C)C4)c4ccc(N(C)C)cc4)c(OC)cc(OC)c32)cc(OC)c1OC (stereo not drawn)	5	nt	124	154*	7	nt	119	13	105
